This note sets out measurements from paper PMC8721161 (International Journal of Nanomedicine, 2021).

A short description of data set [1]: In vitro dissolution / drug release study. It is filed as physicochemical. Particulars: 0.1 M phosphate buffer pH 6.8, 37±0.5 °C, dialysis bag, up to 12 h. The method in brief: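 Free test compound, its cyclodextrin complex and the complex-loaded chitosan nanoparticles were placed in dialysis bags presoaked overnight. Medium was 100 mL of 0.1 M phosphate buffer, pH 6.8, at 37±0.5 °C. Samples were 0.45 µm filtered and assayed by UV at 388 nm.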

For the next data set, the system named is α-glucosidase enzyme. Kind of data set: Alpha-glucosidase enzyme inhibition activity. Particulars: concentration not given. It is filed as biochemical. The method in brief:
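Enzyme was 0.02 U/μL α-glucosidase in 0.2 M sodium phosphate buffer, pH 6.8. Enzyme and buffer were preincubated 20 min with test compound in DMSO at 1000, 500, 250, 125 or 62.5 μg/mL. 0.02 M PNPG substrate was added for a further 30 min. The reaction was stopped with 0.2 M Na2CO3. Released p-nitrophenol was read at 405 nm and % inhibition calculated by formula.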

Data set [2] can be described thus: In vivo pharmacokinetic study, single oral dose, EPL in rabbit plasma by HPLC. Details: species or system rabbits (Oryctolagus cuniculus). The gist of the method:
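Non-pregnant adult rabbits (2.5±0.1 kg) in three groups of six got a single oral dose of free compound, complex or nanoparticles. Jugular blood went into EDTA at set times, was spun 12,000 rpm 30 min, and plasma stored −70 °C. Perchloric acid precipitation preceded C18 HPLC (acetonitrile:KH2PO4 60:40, pH 4.0; 388 nm; plasma calibration 0.02–10 μg/mL). Non-compartmental log-linear trapezoidal analysis gave parameters; mean±SD.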

As to `CC(/C=C1\SC(=S)N(CC(=O)O)C1=O)=C\c1ccccc1` [EPL, Epalrestat], in data set [1], the “cumulative drug release (%)” value is reported as 20–25%. Moreover, the “potency against α-glucosidase enzyme inhibition” value in the data set with α-glucosidase enzyme was “greater than 70%”. The highest level in data set [2] (plasma, po) (Cmax) was 4750 ± 3640 ng/mL. In addition, in data set [2] (plasma, po, AUC0-α, single oral dose, mean±SD), the exposure (AUC) (in general, the area under the concentration-time curve, a measure of exposure) amounted to 192 ± 165 µg·h/mL. In addition, in data set [2] (single oral dose, mean±SD), the AUC0-α stood at 191.5 ± 164.63 µg·h/mL, the MRT was 47.22±3.88 H and the “T1/2 (elimination half-life)” value is listed as 4 H.
